Experimental data from ChEMBL document CHEMBL4229473, “Discovery of novel leucyladenylate sulfamate surrogates as leucyl-tRNA synthetase (LRS)-targeted mammalian target of rapamycin complex 1 (mTORC1) inhibitors” (Bioorg Med Chem, 2018).
Calls of active or inactive are those of the source. No cut-off for these calls is given here.

Columns and labels:
[1] = biological target: Leucine--tRNA ligase, cytoplasmic (Homo sapiens) (UniProt Q9P2J5); assay: Inhibition of LRS-mediated mTORC1 activation in HEK293 cells assessed as decrease in leucine-induced S6K phosphorylation at T389 at 200 uM treated prior to leucine induction measured after 10 mins by Western blot method; format: cell-based
Leucine--tRNA ligase, cytoplasmic (Homo sapiens), sequence (Q9P2J5 whole entry, looked up): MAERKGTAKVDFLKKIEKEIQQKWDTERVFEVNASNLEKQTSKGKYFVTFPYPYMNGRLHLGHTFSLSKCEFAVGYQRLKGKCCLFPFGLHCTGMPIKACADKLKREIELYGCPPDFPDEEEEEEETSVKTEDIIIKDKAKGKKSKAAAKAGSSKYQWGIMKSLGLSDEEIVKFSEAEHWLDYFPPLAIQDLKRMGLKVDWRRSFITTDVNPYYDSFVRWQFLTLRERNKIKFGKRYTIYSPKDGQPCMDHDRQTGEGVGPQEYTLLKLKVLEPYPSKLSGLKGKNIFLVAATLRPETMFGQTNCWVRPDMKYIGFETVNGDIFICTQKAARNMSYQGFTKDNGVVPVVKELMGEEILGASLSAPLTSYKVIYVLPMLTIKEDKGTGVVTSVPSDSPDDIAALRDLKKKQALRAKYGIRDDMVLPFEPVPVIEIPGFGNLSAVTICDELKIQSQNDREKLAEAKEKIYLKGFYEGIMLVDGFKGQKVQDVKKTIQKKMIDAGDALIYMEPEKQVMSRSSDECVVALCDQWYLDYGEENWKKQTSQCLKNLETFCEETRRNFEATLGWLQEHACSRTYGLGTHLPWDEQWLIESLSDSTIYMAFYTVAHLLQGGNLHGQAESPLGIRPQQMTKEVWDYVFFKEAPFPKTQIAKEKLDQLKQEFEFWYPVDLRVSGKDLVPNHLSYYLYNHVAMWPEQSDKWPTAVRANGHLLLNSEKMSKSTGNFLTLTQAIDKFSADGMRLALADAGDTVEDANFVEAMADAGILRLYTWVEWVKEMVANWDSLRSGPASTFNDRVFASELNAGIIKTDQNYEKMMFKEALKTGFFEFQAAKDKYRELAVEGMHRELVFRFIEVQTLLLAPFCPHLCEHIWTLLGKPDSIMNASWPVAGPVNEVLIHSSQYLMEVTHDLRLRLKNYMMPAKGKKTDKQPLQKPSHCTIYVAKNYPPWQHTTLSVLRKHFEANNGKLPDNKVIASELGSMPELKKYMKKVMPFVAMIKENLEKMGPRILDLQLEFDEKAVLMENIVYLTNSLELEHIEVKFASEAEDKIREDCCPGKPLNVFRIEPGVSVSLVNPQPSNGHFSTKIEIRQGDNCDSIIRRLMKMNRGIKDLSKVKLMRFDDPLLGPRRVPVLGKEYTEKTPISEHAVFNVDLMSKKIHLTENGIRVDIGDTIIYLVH
Procedure, shortened: (§1)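 HEK293 cells were pretreated at one fixed level: test agents at 200 μM, rapamycin at 100 nM or leucinol at 800 μM. mTORC1 was then activated by adding leucine for 10 min. Lysates were Western blotted for phospho-S6K, total S6K, LRS, mTOR and phospho-mTOR.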

HEK293 [2] = assay: Effect on S6K expression in HEK293 cells at 200 uM treated prior to leucine addition measured after 10 mins by Western blot method; format: functional, cell-based; conditions: Homo sapiens; procedure, shortened: as §1
HEK293 [3] = assay: Effect on LRS expression in HEK293 cells at 200 uM treated prior to leucine addition measured after 10 mins by Western blot method; format: functional, cell-based; conditions: Homo sapiens; procedure, shortened: as §1
HEK293 [4] = assay: Effect on mTOR expression in HEK293 cells at 200 uM treated prior to leucine addition measured after 10 mins by Western blot method; format: functional, cell-based; conditions: Homo sapiens; procedure, shortened: as §1
[5] = biological target: Serine/threonine-protein kinase mTOR (Homo sapiens) (UniProt P42345); assay: Inhibition of mTOR phosphorylation in HEK293 cells at 200 uM treated prior to leucine addition measured after 10 mins by Western blot method; format: cell-based; procedure, shortened: as §1
[6] = biological target: Leucine--tRNA ligase, cytoplasmic (Homo sapiens) (UniProt Q9P2J5); assay: Inhibition of LRS-mediated mTORC1 activation in HEK293 cells assessed as decrease in leucine-induced S6K phosphorylation at T389 at 800 uM treated prior to leucine induction measured after 10 mins by Western blot method; format: cell-based; procedure, shortened: as §1
[7] = biological target: Leucine--tRNA ligase, cytoplasmic (Homo sapiens) (UniProt Q9P2J5); assay: Inhibition of LRS-mediated mTORC1 activation in HEK293 cells assessed as decrease in leucine-induced S6K phosphorylation at T389 treated prior to leucine induction measured after 10 mins by Western blot method; format: cell-based
Procedure, shortened: (§2)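 Dose-dependent series in HEK293 cells. Compounds were given as pretreatment at several concentrations, then leucine was added for 10 min to activate mTORC1. Western blots were probed for phospho-S6K, S6K, LRS, mTOR and phospho-mTOR.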

HEK293 [8] = assay: Effect on S6K expression in HEK293 cells at 20 to 200 uM treated prior to leucine addition measured after 10 mins by Western blot method; format: functional, cell-based; conditions: Homo sapiens; procedure, shortened: as §2
HEK293 [9] = assay: Effect on LRS expression in HEK293 cells at 20 to 200 uM treated prior to leucine addition measured after 10 mins by Western blot method; format: functional, cell-based; conditions: Homo sapiens; procedure, shortened: as §2
HEK293 [10] = assay: Effect on mTOR expression in HEK293 cells at 20 to 200 uM treated prior to leucine addition measured after 10 mins by Western blot method; format: functional, cell-based; conditions: Homo sapiens; procedure, shortened: as §2
[11] = biological target: Serine/threonine-protein kinase mTOR (Homo sapiens) (UniProt P42345); assay: Inhibition of mTOR phosphorylation in HEK293 cells at 20 to 200 uM treated prior to leucine addition measured after 10 mins by Western blot method; format: cell-based; procedure, shortened: as §2
[12] = biological target: Leucine--tRNA ligase, cytoplasmic (Homo sapiens) (UniProt Q9P2J5); assay: Inhibition of LRS aminooleucylation in HEK293 cells assessed as residual activity; format: cell-based
A549 = assay: Cytotoxicity against human A549 cells assessed as growth inhibition after 72 hrs by SRB assay; format: functional, cell-based; conditions: A549, 72 h
Procedure, shortened: (§3)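 Growth-inhibition IC50 values in a panel of cancer lines: A549 (lung), HCT116 (colon), K562 (leukemia), MDA-MB-231 (breast), SK-Hep-1 (liver) and SNU638 (stomach), plus MRC5 (described as normal lung epithelial cells). Etoposide was run in parallel as the positive control.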

HCT-116 = assay: Cytotoxicity against human HCT116 cells assessed as growth inhibition after 72 hrs by SRB assay; format: functional, cell-based; conditions: HCT-116, 72 h; procedure, shortened: as §3
K562 = assay: Cytotoxicity against human K562 cells assessed as growth inhibition after 72 hrs by SRB assay; format: functional, cell-based; conditions: K562, 72 h; procedure, shortened: as §3
MDA-MB-231 = assay: Cytotoxicity against human MDA-MB-231 cells assessed as growth inhibition after 72 hrs by SRB assay; format: functional, cell-based; conditions: MDA-MB-231, 72 h; procedure, shortened: as §3
SK-HEP1 = assay: Cytotoxicity against human SKHEP1 cells assessed as growth inhibition after 72 hrs by SRB assay; format: functional, cell-based; conditions: SK-HEP1, 72 h; procedure, shortened: as §3
SNU-638 = assay: Cytotoxicity against human SNU638 cells assessed as growth inhibition after 72 hrs by SRB assay; format: functional, cell-based; conditions: SNU-638, 72 h; procedure, shortened: as §3
MRC5 = assay: Cytotoxicity against human MRC5 cells assessed as growth inhibition after 72 hrs by SRB assay; format: cell-based; conditions: MRC5, 72 h; procedure, shortened: as §3
[13] = biological target: Leucine--tRNA ligase, cytoplasmic (Homo sapiens) (UniProt Q9P2J5); assay: Inhibition of LRS-mediated mTORC1 activation in HEK293 cells assessed as decrease in leucine-induced S6K phosphorylation at T389 at 100 uM treated prior to leucine induction measured after 10 mins by Western blot method; format: cell-based; procedure, shortened: as §2
[14] = biological target: Leucine--tRNA ligase, cytoplasmic (Homo sapiens) (UniProt Q9P2J5); assay: Inhibition of LRS-mediated mTORC1 activation in HEK293 cells assessed as decrease in leucine-induced S6K phosphorylation at T389 at 100 nM treated prior to leucine induction measured after 10 mins by Western blot method; format: cell-based; procedure, shortened: as §1

COc1cc2ncnc(Nc3ccc(F)c(Cl)c3)c2cc1OC(=O)[C@@H](N)CC(C)C was tested, and the inhibition [1] was “inactive”, the Activity (HEK293 [2]) was “inactive” and the Activity (HEK293 [3]) was “inactive”. For the same molecule, the Activity (HEK293 [4]) was “inactive” and the inhibition [5] was “inactive”.

With COc1cc2ncnc(Nc3ccc(F)c(Cl)c3)c2cc1OCCOS(=O)(=O)NC(=O)[C@@H](O)CC(C)C the inhibition [1] was “inactive”, the Activity (HEK293 [2]) was “inactive” and the Activity (HEK293 [3]) was “inactive”. For the same molecule, the Activity (HEK293 [4]) was “inactive” and the inhibition [5] was “inactive”.

CC(C)C[C@H](N)CO was tested, and the inhibition [6] was “Active”.

In the case of COc1cc2ncnc(Nc3ccc(F)c(Cl)c3)c2cc1OS(=O)(=O)NC(=O)[C@@H](O)CC(C)C, the inhibition [1] is reported as “Active”, the inhibition [7] is reported as “Dose-dependent effect” and the Activity (HEK293 [8]) is reported as “inactive”. For the same molecule, the Activity (HEK293 [9]) was “inactive”, the Activity (HEK293 [10]) was “inactive” and the inhibition [11] was “inactive”. The Activity [12] was > 70%, the IC50 (A549) was 4.38 µM and the IC50 (HCT-116) was 4.04 µM. For the same molecule, the IC50 (K562) was 4.1 µM, the IC50 (MDA-MB-231) was 6.23 µM and the IC50 (SK-HEP1) was 3.3 µM. The IC50 (SNU-638) was 4.94 µM and the IC50 (MRC5) was 18.8 µM.

For COc1cc2ncnc(Nc3ccc(F)c(Cl)c3)c2cc1OCCOC(=O)[C@@H](N)CC(C)C, the inhibition [1] was “Active”, the inhibition [13] was “Active” and the Activity (HEK293 [8]) was “inactive”. The Activity (HEK293 [9]) was “inactive”, the Activity (HEK293 [10]) was “inactive” and the inhibition [11] was “inactive”. It also gave an IC50 (A549) of 3.59 µM, an IC50 (HCT-116) of 3.97 µM and an IC50 (K562) of 4.01 µM. It also gave an IC50 (MDA-MB-231) of 3.65 µM, an IC50 (SK-HEP1) of 1.94 µM and an IC50 (SNU-638) of 3.86 µM. For the same molecule, the IC50 (MRC5) was 1.87 µM.

With CO[C@H]1C[C@@H]2CC[C@@H](C)[C@@](O)(O2)C(=O)C(=O)N2CCCC[C@H]2C(=O)O[C@H]([C@H](C)C[C@@H]2CC[C@@H](O)[C@H](OC)C2)CC(=O)[C@H](C)/C=C(\C)[C@@H](O)[C@@H](OC)C(=O)[C@H](C)C[C@H](C)/C=C/C=C/C=C/1C the inhibition [14] was “Active”.

In the case of COc1cc2ncnc(Nc3ccc(F)c(Cl)c3)c2cc1OCCOS(=O)(=O)NC(=O)[C@@H](N)CC(C)C, the inhibition [1] is reported as “inactive”, the Activity (HEK293 [2]) is reported as “inactive” and the Activity (HEK293 [3]) is reported as “inactive”. The Activity (HEK293 [4]) was “inactive” and the inhibition [5] was “inactive”.

For COc1cc2ncnc(Nc3ccc(F)c(Cl)c3)c2cc1OCCOC(=O)[C@@H](O)CC(C)C, the inhibition [7] was “Dose-dependent effect”, the Activity (HEK293 [8]) was “inactive” and the Activity (HEK293 [9]) was “inactive”. For the same molecule, the Activity (HEK293 [10]) was “inactive”, the inhibition [11] was “inactive” and the Activity [12] was > 70%. For the same molecule, the IC50 (A549) was 3.16 µM, the IC50 (HCT-116) was 3.12 µM and the IC50 (K562) was 3.89 µM. The IC50 (MDA-MB-231) was 2.05 µM, the IC50 (SK-HEP1) was 1.39 µM and the IC50 (SNU-638) was 3.41 µM. The IC50 (MRC5) was 1.12 µM.

COc1cc2ncnc(Nc3ccc(F)c(Cl)c3)c2cc1OCCNC(=O)[C@@H](O)CC(C)C was tested, and the inhibition [1] was “Active”, the Activity (HEK293 [2]) was “inactive” and the Activity (HEK293 [3]) was “inactive”. For the same molecule, the Activity (HEK293 [4]) was “inactive” and the inhibition [5] was “inactive”.

COc1cc2ncnc(Nc3ccc(F)c(Cl)c3)c2cc1OCCNC(=O)[C@@H](N)CC(C)C was tested, and the inhibition [1] was “Active”, the inhibition [13] was “inactive” and the Activity (HEK293 [8]) was “inactive”. For the same molecule, the Activity (HEK293 [9]) was “inactive”, the Activity (HEK293 [10]) was “inactive” and the inhibition [11] was “inactive”. The Activity [12] was > 70%, the IC50 (A549) was 2.79 µM and the IC50 (HCT-116) was 4.24 µM. For the same molecule, the IC50 (K562) was 3.83 µM, the IC50 (MDA-MB-231) was 4.59 µM and the IC50 (SK-HEP1) was 2.21 µM. The IC50 (SNU-638) was 2.97 µM and the IC50 (MRC5) was > 20 µM.

For COc1cc2ncnc(Nc3ccc(F)c(Cl)c3)c2cc1OC(=O)[C@@H](O)CC(C)C, the inhibition [1] was “inactive”, the Activity (HEK293 [2]) was “inactive” and the Activity (HEK293 [3]) was “inactive”. For the same molecule, the Activity (HEK293 [4]) was “inactive” and the inhibition [5] was “inactive”.

For COc1cc2ncnc(Nc3ccc(F)c(Cl)c3)c2cc1OS(=O)(=O)NC(=O)[C@@H](N)CC(C)C, the inhibition [1] was “Active”, the Activity (HEK293 [2]) was “inactive” and the Activity (HEK293 [3]) was “inactive”. For the same molecule, the Activity (HEK293 [4]) was “inactive” and the inhibition [5] was “inactive”.
